Assay outcomes: PubChem, several laboratories
Compounds with a hit are over-represented: about 4.6% of the library has one in this group of screens.
ALR H2O2 inh = inhibitors of human sulfhydryl oxidase ALR. P55789. AID 485317. inhibition, % (test concentration not listed). 290,000 compounds, 3.8% hits. purified ALR, DTT oxidation, H2O2 HRP-luminol luminescence;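 active = mean replicate inhibition above about 79%, with every replicate also reaching it, limit read from the data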
FAS-TE inh = FAS thioesterase (human) inhibition. P49327. recombinant FAS-TE, OMFH fluorogenic substrate, fluorescence endpoint. inhibition, % at 15 µM. 360,000 compounds, 0.67% hits;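 active = compounds whose normalised, plate-corrected inhibition of enzyme fluorescence in the single-dose primary screen is 50% or more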;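 also: 0% = DMSO with enzyme and 100% = substrate without enzyme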
UCH37 DUB inh = inhibitors of human deubiquitinating enzyme UCH37 | Q9Y5K5 | purified proteasome/UCH37, Ub-AMC cleavage fluorescence | inhibition, % (test concentration not listed) | 330,000 compounds, 0.33% hits | AID 588478;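 active = mean inhibition over replicate wells above about 20%, limit read from the data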;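 also: 0% = compound-free wells with enzyme and 100% = wells lacking proteasome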
Target sequence (Q9Y5K5 whole entry, looked up): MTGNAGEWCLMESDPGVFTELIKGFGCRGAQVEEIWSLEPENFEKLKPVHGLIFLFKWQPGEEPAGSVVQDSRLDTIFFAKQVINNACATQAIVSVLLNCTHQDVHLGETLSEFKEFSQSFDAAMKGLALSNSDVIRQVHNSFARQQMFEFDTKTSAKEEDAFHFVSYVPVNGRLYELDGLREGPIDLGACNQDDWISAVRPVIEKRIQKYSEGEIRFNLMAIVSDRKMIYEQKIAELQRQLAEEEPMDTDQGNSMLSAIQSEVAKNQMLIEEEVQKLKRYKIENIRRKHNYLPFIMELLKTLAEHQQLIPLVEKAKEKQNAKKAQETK
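Material: Human UCH37 enzyme supplied as purified proteasome complex | Schedule: 30 min compound-proteasome preincubation then 25 min substrate reaction, room temperature | Detection: AMC fluorescence from Ub-AMC cleavage, excitation 355 nm, emission 460 nm | Benchmarks: Wells without proteasome as full block, compound-free enzyme plus substrate as uninhibited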
Rtt109 Vps75 = blocks Candida albicans Rtt109/Vps75 acetyltransferase activity. Q5AAJ8. purified Rtt109/Vps75, ThioGlo CoA-SH fluorescence, 4 h. inhibition, % at 34.9 µM. 330,000 compounds, 0.16% hits;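 active = inhibition of at least 50% in every replicate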
Target sequence (Q5AAJ8 whole entry, looked up): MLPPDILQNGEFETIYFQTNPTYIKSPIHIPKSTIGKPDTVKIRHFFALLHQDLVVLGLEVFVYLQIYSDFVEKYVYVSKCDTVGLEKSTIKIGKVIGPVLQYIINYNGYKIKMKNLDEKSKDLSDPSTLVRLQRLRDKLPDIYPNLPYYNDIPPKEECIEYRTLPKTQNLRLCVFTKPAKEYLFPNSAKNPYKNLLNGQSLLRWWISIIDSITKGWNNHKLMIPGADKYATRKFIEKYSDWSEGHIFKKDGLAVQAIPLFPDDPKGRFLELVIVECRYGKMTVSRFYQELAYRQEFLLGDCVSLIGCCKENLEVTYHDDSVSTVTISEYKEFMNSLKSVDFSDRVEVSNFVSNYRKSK
HDAC3 inhib = blocks human histone deacetylase 3. O15379. inhibition, % at 8.3 µM. recombinant HDAC3, fluorogenic peptide/trypsin coupled, fluorescence. AID 2718. 320,000 compounds, 0.15% hits; in the data active = inhibition above about 26%, passing the limit was not always enough
M18AAP inhibitor = PfM18AAP enzyme inhibition | inhibition, % at 7.35 µM | 290,000 compounds, 1.2% hits | recombinant PfM18AAP, H-Glu-NHMec fluorogenic cleavage | AID 1822;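 active = inhibition above the campaign mean inhibition over all tested compounds plus 3 SD, cut at about 28% in these data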;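 also: 0% = plate median of test compound wells and 100% = 2 mM ZnCl2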
Numbers without * were called inactive; i = inactive; . = no result shown.

SMILES | ALR H2O2 inh | FAS-TE inh | UCH37 DUB inh | Rtt109 Vps75 | HDAC3 inhib | M18AAP inhibitor
COc1cc(C=NNC(=O)c2cccc3ccccc23)ccc1OCC(N)=O | . | . | 3 | . | . | .
CCOc1ccc(-c2nnc(-c3cccs3)o2)cc1OCC | . | 4 | -36 | -14 | -6 | 3
C=CCNC(=S)NN=Cc1ccc(OCc2ccccc2Cl)cc1 | . | . | 5 | . | . | .
O=c1cc(CO)oc(C(Nc2ccccn2)c2cccc(F)c2)c1O (centres undefined) | 98* | -6 | 7 | -2 | 3 | 0
CC(C)n1cnc2cc(NCc3ccccn3)ccc21 | 74 | -4 | -1 | 7 | -1 | 1
Cc1ccc(C2=NN(C(=O)CCC(=O)O)C(c3cccc([N+](=O)[O-])c3)C2)cc1 (centres undefined) | 25 | -1 | . | -8 | -4 | -7
COc1cc(N2CCCC2)c(OC)cc1/C=C1/NC(=S)NC1=O | 1 | -16 | 6 | -7 | 4 | 28*
COc1cc(/C=N/NC(=O)c2cccc([N+](=O)[O-])c2)cc(OC)c1O | 98* | 8 | . | -13 | 10 | 13
O=c1[nH][nH]c(-c2ccccc2O)c1C(C[N+](=O)[O-])c1ccccc1 (centres undefined) | 54 | -6 | . | 2 | -3 | 21
COc1cc2cc(CN(Cc3cccs3)C(=S)Nc3cccc(C)c3)c(=O)[nH]c2cc1OC | 3 | . | . | . | 5 | -8
CC(/C=C1\N=C(SCc2ccccc2Cl)SC1=O)=C\c1ccccc1 | 99* | 9 | 7 | 5 | 0 | 3
CN1c2cccc3cccc(c23)N(C)C1c1cccs1 | 90* | 18 | 0 | 7 | -1 | 11
CCC(=O)Nc1ccc(N2CCCCC2)cc1 | . | -6 | 2 | 16 | 3 | 7
Cc1ccc(Nc2c(-c3ccc(N4CCOCC4)cc3)nc3cnccn23)cc1 | 99* | 6 | -72 | . | 7 | 5
Cc1c(C=NNC(=O)C2COc3ccc(C(C)(C)C)cc3O2)c2ccccc2n1C (centres undefined) | . | . | 5 | . | . | .
COc1cc(C=NNC(=O)c2ccncc2)c([N+](=O)[O-])cc1OC | . | . | 9 | . | . | .
CCN(CC)CC(=O)Nc1ccc2c(c1)Nc1ccccc1CC2 | 99* | 6 | 1 | 9 | -1 | -9
O=C(NN=Cc1cc(Br)cs1)c1ccc2c(c1)OCCO2 | . | . | 4 | . | . | .
Cn1c(=O)cc(C(=O)NN=Cc2ccc(F)cc2)[nH]c1=O | . | . | 9 | . | . | .
Cc1ccc2[nH]c(C)c(C=NNc3nc4ccccc4s3)c2c1 | . | . | 0 | . | . | .
CCc1c(C)sc(NC(=O)c2ccoc2C)c1C(N)=O | 2 | -3 | . | 4 | 10 | 40*
Cc1ccc(OCC(=O)N/N=C\c2ccc(O)cc2)c([N+](=O)[O-])c1 | 87* | -4 | . | 2 | -1 | -10
CCCc1nc(SCC(=O)c2ccc3c(c2)NC(=O)CO3)[nH]c(=O)c1CC | . | 0 | . | 0 | . | .
Cc1cc(/C=C(\C#N)c2nc3ccccc3[nH]2)c(C)n1C | -15 | -13 | 25* | 7 | 2 | 8
Cc1ccc(S(=O)(=O)Oc2ccc(C=N/N=C3/NC(=O)C(CC(=O)O)S3)cc2)cc1[N+](=O)[O-] (centres undefined) | . | . | 9 | . | . | .
SMILES | ALR H2O2 inh | FAS-TE inh | UCH37 DUB inh | Rtt109 Vps75 | HDAC3 inhib | M18AAP inhibitor
Cc1c(C(=O)NN2CCOCC2)oc2ccccc12 | 5 | -5 | -1 | 0 | -1 | 0
CCOc1ccc2nc(SCC(=O)Nc3ccc4c(c3)OCCO4)[nH]c2c1 | -4 | 6 | 1 | 2 | 9 | 3
O=C(c1ccc(Cn2cc(Cl)cn2)cc1)N1CCN(c2ccccc2)CC1 | 98* | 5 | 2 | 5 | 2 | 6
O=C(NN=Cc1sc(=O)[nH]c1-[n+]1ccc2ccccc2c1)c1ccccc1[O-] | . | . | 14 | . | . | .
Nc1nc(N)nc(-c2ccc([N+](=O)[O-])o2)n1 | . | -7 | 3 | 5 | . | .
O=C(NN=CCCc1ccccc1)c1ccco1 | . | . | 0 | . | . | .
CC(=O)Oc1ccc(N(C(C)=O)S(=O)(=O)c2cccs2)cc1 | 8 | -4 | 2 | -1 | 4 | 2
CCCC(=NNC(=O)c1ccc(CSc2nncn2C)cc1)c1ccccc1 | . | . | 1 | . | . | .
COc1ccc([N+](=O)[O-])cc1NC(=O)CSCc1ccccc1C | 99* | 48 | 4 | -1 | 4 | -4
CCC(=O)Nc1cc(C(F)(F)F)ccc1N1CCOCC1 | -2 | 2 | 4 | 6 | 2 | -2
O=C1NC(=S)S/C1=C\c1ccc(SCc2ccccc2)o1 | -1 | 22 | 3 | 10 | 8 | 4
Cc1cccc(-n2c(C)n[nH]c2=S)c1 | -5 | -7 | 1 | 2 | 4 | 15
COc1cc(C=NNC(=O)c2cc(C3CC3)[nH]n2)ccc1O | . | . | 6 | . | . | .
COc1ccc(C(=O)NN=C(C)CC(=O)Nc2ccc3c(c2)OCCO3)c(OC)c1 | . | . | 0 | . | . | .
O=C(NN=Cc1cn(-c2ccccc2)nc1-c1cc2ccccc2o1)c1c[nH]c2ccccc12 | . | . | -6 | . | . | .
COc1nccnc1NS(=O)(=O)c1ccc(NC(=S)NC(=O)c2ccc(F)cc2)cc1 | 63 | -11 | 3 | -3 | 2 | 9
Cc1ccc(OCC(=O)NN=Cc2cn(C)c3ccccc23)cc1 | . | . | 5 | . | . | .
O=C(c1c[nH]c2ccccc12)N1CCN(c2ccccc2)CC1 | 87* | -2 | 2 | 6 | -6 | -2
COc1cc(/C=C/C(=O)OCC(=O)Nc2ccc3c(c2)OCCO3)ccc1O | 81* | -3 | -10 | 1 | 5 | 2
O=C(Nc1ccc(O)c(-c2nc3ccccc3s2)c1)c1cc(=O)c2ccccc2o1 | -7 | -2 | . | 56* | -1 | 3
S=c1[nH]nc(-c2ccccc2)n1/N=C/C=C/c1ccco1 | 97* | -2 | . | 0 | 7 | 20
Cc1ccc(-c2nc(CS(=O)CC(=O)NCCCc3ccccc3)c(C)o2)cc1 (centres undefined) | 98* | 0 | 5 | -2 | 1 | 3
COc1cc(C=NNC(=O)c2cc(C34CC5CC(CC(C5)C3)C4)[nH]n2)ccc1O | . | . | 5 | . | . | .
CSc1nsc(SCC(=O)Nc2ccc(Cl)c(C(=O)O)c2)n1 | 6 | -2 | 0 | 5 | -1 | 1
CN1/C(=C\C(=O)c2cccs2)C(C)(C)c2ccccc21 | . | 37 | -17 | -2 | 2 | 4
SMILES | ALR H2O2 inh | FAS-TE inh | UCH37 DUB inh | Rtt109 Vps75 | HDAC3 inhib | M18AAP inhibitor
CC(C)(C)Nc1nc(Cl)nc(N(C#N)CN2C(=O)c3ccccc3S2(=O)=O)n1 | 92* | 2 | 1 | -49 | 15 | -5
Nc1nn2cc(-c3ccccc3)nc2c2ccccc12 | 95* | 2 | i | -32 | -115 | -5
CCCC(=O)Oc1ccc(N(C(=O)CCC)S(=O)(=O)c2cccc([N+](=O)[O-])c2)cc1 | -4 | 50 | . | 7 | 50* | -8
Oc1c(Cl)cc(Cl)cc1C=Nc1ccccc1N1CCCC1 | 98* | . | . | . | 10 | 17
Cc1ccc(NC2CCCN(C(=O)c3ccnc(Cl)c3)C2)cc1C (centres undefined) | 96* | -5 | 5 | -2 | -3 | 1
CC(C)n1cc(/C=N/Nc2ccc(C(=O)O)cc2)c2ccccc21 | 100* | 6 | . | 10 | 3 | 15
